# FN deposit inh: fibronectin deposition inhibition; AH1F fibroblasts, Alexa488-fibronectin deposition fluorescence, overnight; inhibition, % at 12.6 µM; 350,000 compounds, 0.086% hits;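 active = mean inhibition across replicates of 30% or more, regardless of how many single replicates reach that level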
#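 Material: AH1F fibroblast monolayer depositing Alexa488-labelled fibronectin into matrix / Amount: 10000 AH1F cells per well / Signal: fluorescence 485/525 nm / Medium: DMEM, 2% serum / Compound: single dose, pinned / Incubation: 1 h cell adhesion before compound, then overnight fibronectin incubation / Reagent: Alexa488-FN, 24 nM final / Read-out: inhibition of fibronectin deposition signal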
# NPR2 activator: GC-B (human) receptor activation | P20594 | 370,000 compounds, 0.11% hits | activation, % at 10 µM | HEK293-GC-B cells, CNP EC30, cGMP TR-FRET; 0% at EC30 CNP, 100% saturating CNP;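 active = activation at 10 µM reaching about 35% in either raw or pattern-adjusted values, limit read from the data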
# Target sequence (P20594 whole entry, looked up): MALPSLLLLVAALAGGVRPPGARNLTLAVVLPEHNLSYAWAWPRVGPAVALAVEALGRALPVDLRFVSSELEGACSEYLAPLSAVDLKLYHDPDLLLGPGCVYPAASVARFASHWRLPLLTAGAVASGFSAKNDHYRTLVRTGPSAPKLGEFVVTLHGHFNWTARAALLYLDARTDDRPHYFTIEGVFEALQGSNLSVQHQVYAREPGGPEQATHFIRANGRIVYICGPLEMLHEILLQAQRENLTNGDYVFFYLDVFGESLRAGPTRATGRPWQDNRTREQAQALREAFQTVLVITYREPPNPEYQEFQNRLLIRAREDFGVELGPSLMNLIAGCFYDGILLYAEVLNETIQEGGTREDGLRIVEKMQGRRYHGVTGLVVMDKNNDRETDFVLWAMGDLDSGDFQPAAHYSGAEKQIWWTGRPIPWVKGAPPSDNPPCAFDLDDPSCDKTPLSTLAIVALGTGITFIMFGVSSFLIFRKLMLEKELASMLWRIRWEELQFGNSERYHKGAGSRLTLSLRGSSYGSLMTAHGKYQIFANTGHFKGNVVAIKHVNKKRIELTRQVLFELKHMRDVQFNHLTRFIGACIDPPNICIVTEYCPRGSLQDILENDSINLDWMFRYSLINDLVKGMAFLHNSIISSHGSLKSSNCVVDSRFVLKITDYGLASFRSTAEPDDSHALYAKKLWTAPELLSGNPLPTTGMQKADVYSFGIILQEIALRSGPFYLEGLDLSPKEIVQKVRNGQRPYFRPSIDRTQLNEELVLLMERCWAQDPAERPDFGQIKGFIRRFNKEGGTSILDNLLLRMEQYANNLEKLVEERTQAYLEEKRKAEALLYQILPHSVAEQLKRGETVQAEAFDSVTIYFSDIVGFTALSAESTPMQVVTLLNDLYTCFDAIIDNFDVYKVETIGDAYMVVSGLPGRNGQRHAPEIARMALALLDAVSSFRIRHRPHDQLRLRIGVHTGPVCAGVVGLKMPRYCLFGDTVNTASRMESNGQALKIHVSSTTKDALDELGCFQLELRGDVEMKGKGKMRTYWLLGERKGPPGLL
# CaV13 FRET inh: Primary screen for inhibitors of IQ motif and Ca2+-dependent inactivation inhibitor domain binding in CACNA1D, Förster resonance energy transfer in living cells, …; 340,000 compounds, 0.098% hits; HEK cells, CFP/YFP FRET ICDI-IQ, plate reader, 10 min; percent FRET-ratio fall versus neutral wells; inhibition, % at 12.3 µM;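 active = mean replicate inhibition of at least 30% and at least 1% of replicates passing that level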
# GC-A act: GC-A (human) enzyme activation; P16066; HEK293 GC-A cells, cGMP TR-FRET, EC30 ANP; 0% at EC30 ANP, 100% saturating ANP; activation, % at 10 µM; 370,000 compounds, 0.14% hits; in the data active = activation above about 40%
# NSD2 HMT inh: inhibitors of human histone methyltransferase NSD2; inhibition, % at 12.5 µM; 310,000 compounds, 0.54% hits; NSD2 peptide methylation, AlphaScreen, 120 min; O96028; AID 743445; in the data active = inhibition above about 50%
# CASP6 VEID inh: blocks human caspase-6 cleavage activity | purified caspase-6, Z-VEID-R110 cleavage fluorescence | 350,000 compounds, 0.53% hits | P55212 | inhibition, % at 12.5 µM;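 active = mean inhibition across replicates at least about 35%, with every replicate also reaching that limit, limit read from the data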
# Numbers stand for hits; n = inactive; x = no result given; + = active, no number. A selection: hits, their analogues and other compounds. The true share with any hit is near 0.99%.
SMILES,FN deposit inh,NPR2 activator,CaV13 FRET inh,GC-A act,NSD2 HMT inh,CASP6 VEID inh
CCC(=O)N(C)C[C@H]1Oc2ncc(-c3ccccc3F)cc2C(=O)N([C@H](C)CO)C[C@H]1C,n,x,x,x,x,n
O=C(O)c1[nH]c2ccccc2c1C(c1cc(Br)ccc1O)c1c(C(=O)O)[nH]c2ccccc12,n,n,144.0,n,n,n
Cc1cccc(OCC(=O)NNC(=O)c2ccc([N+](=O)[O-])cc2)c1,n,n,n,n,n,n
CCCc1ccc(Oc2cn[nH]c2-c2ccc(O)cc2O)cc1,n,n,n,40,n,x
Oc1ccc(/C=N/Nc2ccc(Cl)nn2)c(O)c1O,n,n,n,n,x,47.7
O=C(O)CCCN1C(=O)/C(=C\c2ccc(-c3nc4ccccc4s3)o2)SC1=S,n,n,n,n,n,43
c1ccc(C2=Nn3c(nnc3-c3ccncc3)SC2)cc1,n,n,n,n,n,x
Cn1c(=O)n(Cc2ccccc2)c(=O)c2c1nc1n2CCCN1CCc1ccccc1,x,43,x,n,n,x
COC(=O)C1=C(C)N(Cc2ccc(Br)cc2)C(=S)NC1c1cccc(F)c1 (stereo unspecified),n,n,n,n,n,n
Cc1ccnc(Nc2nc(-c3c(C)nc4sccn34)cs2)c1,n,37,n,n,n,x
COc1ccc(C(c2c(C)n(C)n(-c3ccccc3)c2=O)c2c(C)n(C)n(-c3ccccc3)c2=O)cc1OC,n,n,n,n,n,n
COc1cccc(-n2c(SCC(=O)Nc3cc(C)on3)nc3c([nH]c4ccccc43)c2=O)c1,n,n,n,80,x,n
COc1c(Cl)cc(-c2noc(C)c2C(=O)NCc2ccc3c(c2)OCO3)cc1Cl,n,n,71,n,x,n
COc1ccc(-n2c(SCC(=O)Nc3cc(C)on3)nc3ccc(O)cc3c2=O)cc1OC,n,n,n,58,n,x
Cc1ccc(-n2c(C)cc(/C=N/NC(=O)Cn3c4ccccc4c(=O)c4ccccc43)c2C)cc1,x,n,+,n,n,n
OC(CNC1CCCC1)COc1ccc(-c2ccccc2)cc1 (stereo unspecified),n,n,n,n,n,n
CCC(=O)N1CC(=O)N2[C@H](CO)[C@H](c3ccc(C#CC4CCCCC4)cc3)[C@@H]2C1,x,x,x,x,x,n
N=c1c(C(=O)NCC2CCCO2)cc2c(=O)n3ccccc3nc2n1Cc1ccc(Cl)cc1 (stereo unspecified),n,n,94.3,n,n,n
CCNC(=O)C[C@H]1CC[C@H]2[C@@H](COc3ccc(NC(=O)c4cccc(C#N)c4)cc3C(=O)N2C)O1,n,x,x,x,x,x
Cc1c(Cl)cnn1CC(=O)NC1C(=O)N2C(C(=O)O)=C(CSc3nnnn3C)CSC12 (stereo unspecified),n,n,n,n,n,x
O=C(O)c1cc(-c2ccco2)nn1-c1cccc(Cl)c1,n,n,n,n,n,46
CN(C)CC(=O)N[C@@H]1CC[C@H](CCn2cc(C3CCCC3)nn2)O[C@@H]1CO,n,x,x,x,x,n
COc1ccccc1S(=O)(=O)N[C@H]1CC[C@@H](CCn2cc(C3CCCCC3)nn2)O[C@H]1CO,n,x,x,x,x,n
COc1cc(OC)c(OC)cc1CN1CCSCC1,n,n,n,n,n,36
Cc1cc(NC(=O)CSc2nc3c([nH]c4ccccc43)c(=O)n2-c2ccccc2F)no1,n,n,n,73,x,n
SMILES,FN deposit inh,NPR2 activator,CaV13 FRET inh,GC-A act,NSD2 HMT inh,CASP6 VEID inh
Cc1ccc(NC(=O)CN2C(=O)S/C(=C\c3cc(C)n(-c4cccc(C(=O)O)c4)c3C)C2=O)cc1,n,n,n,n,n,39
CC1(C)Cc2c(C#N)c(SCC(=O)c3ccccc3)nc(N3CCOCC3)c2CS1,48.2,n,n,n,n,x
Cc1ccc(S(=O)(=O)Nc2ccc3c(c2)CC(=O)N([C@@H](C)CO)C[C@@H](C)[C@H](CN(C)C)O3)cc1,x,x,x,x,x,n
O=C(N[C@@H]1C=C[C@H](CC(=O)N2CCOCC2)O[C@H]1CO)c1ccc2c(c1)OCO2,x,x,x,x,x,n
O=c1[nH]c(=S)[nH]c2c1C(c1ccc(Br)cc1)c1c([nH]c(=S)[nH]c1=O)O2,n,n,n,n,x,96
Cc1nc(Cc2nnc(SCC(=O)Nc3c(C)cccc3C)o2)cs1,x,n,n,n,n,n
CCCCN(C(=O)c1cc(-c2ccco2)nc2ccccc12)c1c(N)n(CCCC)c(=O)[nH]c1=O,x,n,n,n,x,n
COc1cc(C(C)=O)ccc1Oc1ncnc2c1cnn2-c1ccc(F)cc1,x,n,n,47,n,x
Cc1noc(C)c1S(=O)(=O)Nc1ccc2c(c1)C(=O)N([C@H](C)CO)C[C@@H](C)[C@@H](CN(C)C(=O)Nc1ccc3c(c1)OCO3)O2,x,x,x,x,x,n
C=CCSc1nnc(NC(=O)COc2ccccc2)s1,34,n,n,n,n,n
CC(C)(C)S(=O)N1Cc2cc(C(=O)NCc3ccc4c(c3)OCO4)nc(-c3cccc(C#CCC4CCCC4)c3)c2[C@@H]1CCO (stereo partly specified),x,x,x,x,x,n
O=C(CSc1nc2c([nH]c3ccccc32)c(=O)n1-c1ccccc1F)NCC1CCCO1 (stereo unspecified),n,n,n,n,n,n
Cc1ccc(NC(=O)CN2C(=O)S/C(=C\c3ccc(OCC(=O)O)c(Br)c3)C2=O)cc1,n,n,n,n,n,n
CCCCCNc1nc(N2CCCC2)c2c(c1C#N)CCN(C)C2,x,n,x,n,n,x
O=c1nc2s/c(=C\c3ccc(-c4ccccc4[N+](=O)[O-])o3)c(=O)n2nc1-c1ccccc1,n,n,n,n,n,39
COc1ccc(NC(=O)Nc2ccc3c(c2)C(=O)N([C@H](C)CO)C[C@H](C)[C@H](CN(C)S(=O)(=O)c2ccccc2)OCCCC[C@@H](C)O3)cc1,n,x,x,x,x,n
Cc1nc(CC(=O)NNS(=O)(=O)c2ccc3ccccc3c2)cs1,n,n,n,n,n,x
NS(=O)(=O)c1ccc(NC(=O)Cn2nc(C(=O)O)c3ccccc3c2=O)cc1,n,n,n,n,n,n
CC(=O)N1c2ccc(S(=O)(=O)N(C)CC(=O)NCc3ccc(C)cc3)cc2CC1C (stereo unspecified),n,n,n,n,n,72
Cc1cc2c(cc1C)C(=O)C(Br)=C(N)C2=O,n,n,n,n,n,74.1
C=CC1=C(C(=O)O)N2C(=O)[C@@H](NC(=O)/C(=N\O)c3csc(N)n3)[C@H]2SC1 (stereo in doubt),n,n,n,n,x,87
CCOc1cc(/C=C(/NC(C)=O)C(=O)O)cc(Cl)c1OCc1cccc(Br)c1,n,n,n,n,n,39.1
Cc1ccc(S(=O)(=O)Nc2cccc3cccnc23)c([N+](=O)[O-])c1,34.5,n,n,n,n,n
C[C@@H]1CN([C@@H](C)CO)C(=O)c2cccc(NC(=O)Nc3ccc4c(c3)OCO4)c2O[C@@H]1CN(C)S(=O)(=O)c1cccs1,x,x,x,x,x,n
O=C(O)C1CCN(C(=O)c2ccccc2N2C(=O)[C@@H]3Cc4c([nH]c5ccccc45)C(c4cccc(Cl)c4)N3C2=O)CC1 (stereo partly specified),x,58.4,x,52.9,x,n
O=C(O)CCc1ccc(-c2ccc(Cl)cc2)o1,x,n,n,45,n,x
CCCC(=O)Nc1nc(-c2ccc(OC)cc2)cs1,x,n,x,n,n,x
